Bioassay records as filed in PubChem.
Rows were chosen to be rich in hits. Some 2.2% of all compounds tested hit in one or more screens of this group.
FGF22 binding = binders of human FGF22 protein, primary screen, FGF22 synaptogenesis inhibitor project, biophysical, thermal shift, single point; Fibroblast growth factor 22 (Homo sapiens), Q9HCT0; recombinant FGF22 thermal shift, SYPRO orange fluorescence; percent of sucrose octasulfate shift, DMSO zero; activity (Tm shift, normalised), % at 9.99 µM; 340,000 tested, 1.5% active;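 active = mean Tm shift, scaled 0 neutral to 100 positive control, at about 1.3% or above, every replicate too, limit read from the data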
Target sequence (Q9HCT0 whole entry, looked up): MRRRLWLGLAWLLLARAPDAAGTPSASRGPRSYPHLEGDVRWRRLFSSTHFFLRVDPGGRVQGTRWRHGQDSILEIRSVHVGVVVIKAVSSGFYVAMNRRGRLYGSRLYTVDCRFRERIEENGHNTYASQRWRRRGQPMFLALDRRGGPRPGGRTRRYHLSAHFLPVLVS
NR2E3 ag-1 = NR2E3 agonists in two-hybrid cells, primary screen, cell-based, luminescence, CHO-S, Gal4-NCOR/VP16-NR2E3; Photoreceptor-specific nuclear receptor (Homo sapiens), Q9Y5X4; luciferase; inhibition of corepressor binding, % at 3.98 µM; 360,000 tested, 0.35% active;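 active = inhibition above the mean of all tested compounds plus 3 SD, cut at about 70% in these data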;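 also: higher means lower luciferase signal from less NR2E3 corepressor binding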
Target sequence (Q9Y5X4 whole entry, looked up, the tested form may be a part): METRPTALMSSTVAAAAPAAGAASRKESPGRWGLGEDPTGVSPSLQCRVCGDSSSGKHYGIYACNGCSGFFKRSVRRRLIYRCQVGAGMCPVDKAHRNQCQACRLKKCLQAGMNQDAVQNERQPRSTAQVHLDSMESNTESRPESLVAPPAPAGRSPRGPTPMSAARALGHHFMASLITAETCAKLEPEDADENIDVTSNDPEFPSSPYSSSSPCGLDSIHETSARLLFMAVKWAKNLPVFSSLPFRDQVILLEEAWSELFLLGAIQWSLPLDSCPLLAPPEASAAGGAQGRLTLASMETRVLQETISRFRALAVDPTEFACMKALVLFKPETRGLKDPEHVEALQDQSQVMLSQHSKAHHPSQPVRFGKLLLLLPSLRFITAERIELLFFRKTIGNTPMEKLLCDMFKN
NR2E3 ag-2 = inhibitors of NR2E3-RetCOR corepressor binding, primary screen, NR2E3 agonist project, biochemical, TR-FRET, GST-NR2E3, biotin-RetCOR; Photoreceptor-specific nuclear receptor (Homo sapiens), Q9Y5X4; AID 2300, 2010; 320,000 tested, 0.12% active; inhibition of corepressor binding, % at 4.78 µM; 1536-well;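 active = percent inhibition above the cutoff of mean plus 3 SD of all tested compounds, set per screening campaign, cut at about 20% in these data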
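Assay system: NR2E3–RetCOR corepressor complex. Quantity: 1.35 nM GST-NR2E3. Buffer or medium: pH 7.5 Tris-based buffer. Reagent: biotinylated RetCOR corepressor at 7 nM final. Schedule: 5 h at 4 °C. Detection: TR-FRET, emission read at 617 and 671 nm. Replicates: one well per compound, singlicate testing.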
miR122 inh = miR-122 Renilla sensor signal increase in Huh7, primary screen, miR-122 inhibitor project, cell-based, single point, plate reader | activation (reporter increase), % at 12.5 µM | 340,000 tested, 0.3% active | Huh7 miR-122 Renilla luciferase sensor, 48 h; neutral wells = 0, positive control = 100;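 active = mean replicate activation score at least 90 and every replicate individually at or above 90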;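 also: higher luciferase means less miR-122 activity so hits act as miR-122 inhibitors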
697 NFkB inh = inhibitors of PMA/ionomycin-induced NF-kB reporter, 697 cells, primary screen, B-cell NF-kB inhibitor project, cell-based, luminescence, uHTS; 697 B-cell NF-kB luciferase reporter, 16 h; inhibition, % at 4 µM; 330,000 tested, 0.33% active; AID 435022, 2010; in the data active = inhibition above about 35%
Jurkat NFkB inh = inhibitors of induced NF-kB luciferase reporter, primary screen, TCR NF-kB activation inhibitor project, cell-based, luminescence, uHTS. Jurkat, PMA/ionomycin-induced NF-kB luciferase reporter. 330,000 tested, 0.53% active. inhibition, % at 4 µM. AID 435003, 2010; in the data active = inhibition above about 50%
Numbers stand for hits; 0 = inactive; - = no result shown; [ ] = dose if it differs, or a comment.

SMILES	FGF22 binding	NR2E3 ag-1	NR2E3 ag-2	miR122 inh	697 NFkB inh	Jurkat NFkB inh
N#C/C(=C/c1ccccc1)C(=O)NCc1ccccc1	43.5	0	0	-	0	0
CCn1ncc(-c2cc(C(=O)O)no2)c1C	43	-	0	-	0	0
CCOC(=O)N1CCC(N2CCCC(CO)(Cc3cccc(OC)c3)C2)CC1 (configuration not stated)	43	0	0	-	0	0
O=C(O)c1cc2n(n1)C(C(F)(F)F)CC(C1CC1)N2 (configuration not stated)	43	0	0	0	0	0
O=C(Nc1ccccc1C(=O)N/N=C/c1ccncc1)c1ccccc1	44	0	0	0	0	0
CO[C@@H]1CN(C)C(=O)c2cc(NC(=O)C3CCC3)ccc2OC[C@H](C)N(C(=O)NC(C)C)C[C@@H]1C	0	-	-	-	-	-
CC(=O)Nc1cccc(NC(=O)Nc2cccc(F)c2)c1	45	0	0	-	0	0
O=C(CN1CC(=O)Nc2ccccc21)Nc1ccc(F)c(F)c1	43	0	0	-	0	0
CC=Cc1ccc2n(c1=O)C[C@@H]1[C@@H](CO)[C@H](C(=O)NCCc3ccccc3)[C@H]2N1C (mixture of isomers)	0	-	-	0	-	-
COc1ccc(CN(C)C[C@H]2OCCCC[C@@H](C)Oc3ccc(NC(=O)Nc4ccc5c(c4)OCO5)cc3C(=O)N([C@H](C)CO)C[C@@H]2C)cc1	0	-	-	0	-	-
CCOC(=O)N1CCN(C(=O)C2CCN(S(=O)(=O)c3cc(OC)ccc3OC)CC2)CC1	43	0	0	-	0	0
C[C@@H]1CN([C@@H](C)CO)S(=O)(=O)c2ccc(C#C[C@@H](C)O)cc2O[C@H]1CN(C)C(=O)c1ccncc1	0	-	-	0	-	-
C/C=C/c1cnc2c(c1)C(=O)N([C@@H](C)CO)C[C@@H](C)[C@H](CN(C)C(=O)Cc1ccccn1)O2	0	-	-	-	-	-
COc1ccc2[nH]cc(CCNC(=O)Cn3cc(C)c(=O)[nH]c3=O)c2c1	43.2	0	-	0	-	-
CC(=O)N1[C@@H]2c3ccc(-c4ccncc4)c(=O)n3C[C@@H]2[C@@H](CO)[C@@H]1C(=O)NC1Cc2ccccc2C1	0	-	-	-	-	-
COc1ccc(C2=CC(=O)CC(c3ccc(OC)cc3)C2)cc1 (configuration not stated)	0	0	0	0	0	0
CN1CCN(NC(=S)NC2CCCC2)CC1	43.3	0	0	-	0	0
O=C(Cc1c(Cl)cccc1Cl)Nc1cccnc1	43	0	0	-	0	0
CC(C)NC(=O)N(C)C[C@H]1OCCCC[C@H](C)Oc2ccc(NC(=O)Nc3ccc4c(c3)OCO4)cc2C(=O)N([C@@H](C)CO)C[C@H]1C	0	-	-	0	-	-
C[C@@H]1CCCCO[C@@H](CN(C)C)[C@H](C)CN([C@@H](C)CO)C(=O)c2cc(NC(=O)Nc3cccc4ccccc34)ccc2O1	0	-	-	0	-	-
O=S(=O)(Nc1ccc(C(O)(C(F)(F)F)C(F)(F)F)cc1)c1cccc2ccccc12	0	0	-	102	-	-
Cc1nc(CN2CCCCC2)cc(=O)[nH]1	43	0	0	0	0	0
COc1ccc(CN2CC3(CCN(C(=O)Cc4ccccc4)CC3)c3c([nH]c4cc(OC)ccc34)[C@H]2CO)cc1	0	-	-	-	-	-
Cc1ccccc1NC(=O)c1ccc(F)c(S(=O)(=O)NCC2CCCO2)c1 (configuration not stated)	0	0	0	0	0	0
COc1ccc(S(=O)(=O)Nc2c(C)nc3nc[nH]n3c2=O)cc1	43	0	0	0	0	0
SMILES	FGF22 binding	NR2E3 ag-1	NR2E3 ag-2	miR122 inh	697 NFkB inh	Jurkat NFkB inh
COc1cccc(S(=O)(=O)Nc2ccc(C(O)(C(F)(F)F)C(F)(F)F)cc2)c1	0	0	-	129	-	-
O=C(Nc1ccccc1C(=O)O)c1cc(S(=O)(=O)Nc2ccccc2)ccc1Cl	2.8	0	0	0	0	0
FC(F)Sc1ccc(NC(=S)NCc2ccccc2)cc1	43	0	0	0	0	0
C[C@@H]1CN([C@@H](C)CO)C(=O)c2cccc(NC(=O)C3CC3)c2O[C@@H]1CN(C)Cc1ccncc1	0	-	-	0	-	-
CCOC(=O)C1(Cc2cccc(OC)c2)CCN(CC(O)CO)CC1 (configuration not stated)	0	0	0	0	0	0
C[C@H]1CN([C@@H](C)CO)S(=O)(=O)c2ccc(-c3cncnc3)cc2O[C@H]1CN(C)C(=O)C1CC1	-	-	-	0	-	-
CCn1c(SC)nnc1-c1nn(-c2ccccc2)ccc1=O	43	0	0	-	0	0
Oc1c(Br)cc(Br)cc1C=NCc1ccc(F)cc1	43	0	0	-	0	0
COc1ccc(/C=N/n2c(C)nc3ccccc3c2=O)cc1	0	0	0	0	0	0
CC(Sc1nnc2ccccn12)C(N)=O (configuration not stated)	43	0	0	0	0	0
CCc1c(C)c2ccc(O)c(CN(C)C)c2oc1=O	-	0	0	0	0	0
C[C@@H]1CN([C@@H](C)CO)C(=O)Cc2cc(NC(=O)Cc3ccccc3)ccc2O[C@H]1CN(C)CC1CC1	0	-	-	0	-	-
Fc1ccc(-c2csc(N3CCOCC3)n2)cc1	0	0	0	-	0	0
CN(C)c1ncc(S(=O)(=O)c2ccccc2)c(N)n1	43.6	0	0	0	0	0
Cc1ccc(S(=O)(=O)Nc2ccc3c(c2)C(=O)N([C@@H](C)CO)C[C@@H](C)[C@H](CN(C)CC2CC2)OCCCC[C@H](C)O3)cc1	0	-	-	0	-	-
CCCC#Cc1cnc2c(c1)C(=O)N([C@H](C)CO)C[C@@H](C)[C@H](CN(C)C(=O)Cc1cccnc1)O2	0	-	-	0	-	-
CC(=O)N/N=C(\C)c1ccc2c(c1)OCCO2	43	0	0	-	0	0
COc1ccc(C#Cc2ccc([C@@H]3[C@@H](CO)N4CCCCN(C(=O)Nc5cccc(F)c5)C[C@@H]34)cc2)cc1	0	-	-	0	-	-
COc1ccc(NC(=O)N(C)C[C@H]2Oc3ccc(NC(=O)Nc4ccccc4)cc3C(=O)N([C@H](C)CO)C[C@@H]2C)cc1	0	-	-	0	-	-
COc1ccc(S(=O)(=O)/N=C2/NC(=O)/C(=C/c3ccco3)S2)cc1	1.4	0	0	-	0	0
COc1ccc(S(=O)(=O)N(C)C[C@H]2Oc3ccc(NC(=O)Nc4ccc(F)cc4)cc3C(=O)N([C@H](C)CO)C[C@H]2C)cc1	0	-	-	101[16.7 µM]	-	-
Cc1c(CCC(=O)NCC(=O)NCC(=O)O)c(=O)oc2cc3oc4c(c3cc12)CCCC4	0	0	0	-	0	0
